Calls of active or inactive are those of the source. The calls are words filed in the database; no cut-off is given here.
Key:
SW-620 [1] = test: Induction of cell cycle arrest on human SW620 cells assessed as accumulation at subG1 phase at 20 uM after 48 hrs by propidium iodide staining based flow cytometry (reference value: 12.1 +/- 0.3%); format: functional; settings: in the assay text read “after 24 hrs” for “after 48 hrs”
Method in brief: (§1)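 HepG2 or SW620 cells were seeded at 25000 per well. After 24 h they were treated, then harvested 24 or 48 h later. Attached cells were trypsinized, pooled with floating cells, PBS-washed and fixed in 70% ethanol. Cells were stained with PI 1 µg/mL plus RNase A 0.2 µg/mL, and 10 000 events were acquired by flow cytometry. Phase percentages come from DNA histograms, in duplicate, with ANOVA at p < 0.05.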

SW-620 [2] = test: Induction of cell cycle arrest on human SW620 cells assessed as accumulation at S phase at 20 uM after 48 hrs by propidium iodide staining based flow cytometry (reference value: 39.4 +/- 0.2%); format: functional; settings: in the assay text read “after 24 hrs” for “after 48 hrs”; method in brief: as §1
SW-620 [3] = test: Induction of cell cycle arrest on human SW620 cells assessed as accumulation at S phase at 50 uM after 48 hrs by propidium iodide staining based flow cytometry (reference value: 39.4 +/- 0.2%); format: functional; settings: in the assay text read “after 24 hrs” for “after 48 hrs”; method in brief: as §1
MCF7 = test: Antiproliferative activity against human MCF7 cells assessed as inhibition of cell proliferation after 72 hrs by MTT assay; format: functional, cell-based
Method in brief: (§2)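 Cells grown as monolayers in DMEM with 10% FBS, 2 mM L-glutamine, penicillin/streptomycin, 37 °C, 5% CO2. Seeded at 5000/well on day 0. Compounds added after 24 h as five serial dilutions (0,01 to 100 µM), DMSO ≤0.1%, then 72 h. MTT read-out converted to percentage growth. IC50 by linear regression; quadruplicates in three experiments.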

[4] = biological target: T1, DNA topoisomerase 1 (Homo sapiens) (UniProt P11387); test: Inhibition of human topoisomerase 1 assessed as topoisomerase poison activity by measuring generation of open circular DNA using supercoiled pUC19 DNA at 5 to 50 uM by agarose gel electrophoresis
T1 sequence (whole entry): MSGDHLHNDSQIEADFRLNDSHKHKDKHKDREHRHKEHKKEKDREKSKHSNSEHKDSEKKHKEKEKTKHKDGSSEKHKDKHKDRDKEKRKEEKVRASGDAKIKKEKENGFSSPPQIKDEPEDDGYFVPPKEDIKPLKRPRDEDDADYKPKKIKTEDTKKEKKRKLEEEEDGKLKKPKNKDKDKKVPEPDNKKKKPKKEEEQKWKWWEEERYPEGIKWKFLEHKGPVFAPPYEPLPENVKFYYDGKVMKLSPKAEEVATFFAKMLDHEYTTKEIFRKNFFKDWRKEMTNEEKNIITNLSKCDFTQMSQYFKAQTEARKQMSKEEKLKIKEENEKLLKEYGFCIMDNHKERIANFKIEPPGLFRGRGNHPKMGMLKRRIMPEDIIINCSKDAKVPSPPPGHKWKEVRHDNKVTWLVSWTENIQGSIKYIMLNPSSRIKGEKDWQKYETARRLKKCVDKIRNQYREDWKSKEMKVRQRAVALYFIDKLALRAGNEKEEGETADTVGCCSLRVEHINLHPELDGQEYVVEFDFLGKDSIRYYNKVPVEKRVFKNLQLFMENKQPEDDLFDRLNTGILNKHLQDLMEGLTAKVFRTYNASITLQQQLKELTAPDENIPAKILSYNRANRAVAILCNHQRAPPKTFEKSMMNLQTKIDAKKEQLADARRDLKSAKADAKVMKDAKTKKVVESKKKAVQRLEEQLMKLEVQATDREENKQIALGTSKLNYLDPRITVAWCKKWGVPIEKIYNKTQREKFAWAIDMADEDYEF
Method in brief: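 Supercoiled pUC19 plasmid was incubated with human topoisomerase I and graded compound concentrations. Reactions were stopped with SDS and proteinase K. DNA forms were resolved on 1% agarose in TBE (2 h, 120 V), post-stained with ethidium bromide and photographed under UV. Poisoning was read as appearance of nicked DNA, with camptothecin as the positive control.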

Calf thymus DNA [5] = test: Binding affinity to calf thymus DNA assessed as change in melting temperature at drug/ base pair ratio of 0.5 by spectrophotometry; format: nucleic-acid assay; settings: Bos taurus
Method in brief: (§3)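 CT-DNA absorbance followed at 260 nm from 20 to 100 °C, rising 1 °C per min, in BPE buffer, with or without compound at drug/base-pair ratio 0.25 or 0.5. Tm taken as midpoint of the hyperchromic transition from first-derivative plots. ΔTm is Tm with compound minus Tm of DNA alone.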

HeLa = test: Antiproliferative activity against human HeLa cells assessed as inhibition of cell proliferation after 72 hrs by MTT assay; format: functional, cell-based; method in brief: as §2
BJ = test: Antiproliferative activity against human BJ cells assessed as inhibition of cell proliferation after 72 hrs by MTT assay; format: cell-based; settings: 72 h; method in brief: as §2
Calf thymus DNA [6] = test: Binding affinity to calf thymus DNA at 50 uM circular dichroism spectroscopy; format: nucleic-acid assay; settings: Bos taurus
Method in brief: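 CD spectra recorded from 480 to 230 nm, 10 mm path, 20 °C, in BPE buffer. CT-DNA (50 µM) incubated with compound rising from 1 to 60 µM or to 80 µM. Compound without DNA served as the control for intrinsic CD.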

SW-620 [7] = test: Induction of cell cycle arrest on human SW620 cells assessed as accumulation at G2/M phase at 20 uM after 48 hrs by propidium iodide staining based flow cytometry (reference value: 22.5 +/- 0.9%); format: functional; settings: in the assay text read “after 24 hrs” for “after 48 hrs”; method in brief: as §1
Nucleic Acid = test: Induction of DNA intercalation in supercoiled pUC19 DNA in presence of human topoisomerase 1 assessed as effect on topoisomerase 1-mediated DNA relaxation at 5 to 50 uM by agarose gel electrophoresis; format: nucleic-acid assay; settings: Escherichia coli
Method in brief: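 Supercoiled pUC19 incubated with human topoisomerase I and graded compound concentrations. Stopped with SDS/proteinase K. DNA forms resolved on 1% agarose in TBE, 2 h at 120 V, stained post-run with ethidium bromide and viewed under UV. Camptothecin was the topo I poison control.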

SW-620 [8] = test: Induction of cell cycle arrest on human SW620 cells assessed as accumulation at G1 phase at 20 uM after 48 hrs by propidium iodide staining based flow cytometry (reference value: 38.1 +/- 1.1%); format: functional; settings: in the assay text read “after 24 hrs” for “after 48 hrs”; method in brief: as §1
SW-620 [9] = test: (§4) Antiproliferative activity against human SW620 cells assessed as inhibition of cell proliferation after 72 hrs by MTT assay; format: functional, cell-based; method in brief: as §2
[10] = as §4; format: functional, cell-based, SW-620; settings: Homo sapiens, SW-620, 72 h; method in brief: as §2
SW-620 [11] = test: Induction of apoptosis in human SW620 cells assessed as enlarged cells level at 50 uM after 24 hrs by Annexin V-Fluos staining based fluorescent microscopy; format: functional, cell-based
Method in brief: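 Cells seeded on chamber slides at 4000 per well and treated 24 h (HepG2 at 25 or 50 µM; SW620 at 50 µM). Incubated 15 min with Annexin V-Fluos reagent plus propidium iodide, washed in PBS, and examined by fluorescence microscopy for morphology and labelling.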

SW-620 [12] = test: Induction of cell cycle arrest on human SW620 cells assessed as accumulation at G1 phase at 50 uM after 48 hrs by propidium iodide staining based flow cytometry (reference value: 38.1 +/- 1.1%); format: functional; settings: in the assay text read “after 24 hrs” for “after 48 hrs”; method in brief: as §1
SW-620 [13] = test: Induction of cell cycle arrest on human SW620 cells assessed as accumulation at subG1 phase at 50 uM after 48 hrs by propidium iodide staining based flow cytometry (reference value: 12.1 +/- 0.3%); format: functional; settings: in the assay text read “after 24 hrs” for “after 48 hrs”; method in brief: as §1
HepG2 = test: Antiproliferative activity against human HepG2 cells assessed as inhibition of cell proliferation after 72 hrs by MTT assay; format: functional, cell-based; method in brief: as §2
Calf thymus DNA [14] = test: Binding affinity to calf thymus DNA assessed as change in melting temperature at drug/ base pair ratio of 0.25 by spectrophotometry; format: nucleic-acid assay; settings: Bos taurus; method in brief: as §3
SW-620 [15] = test: Induction of cell cycle arrest on human SW620 cells assessed as accumulation at G2/M phase at 50 uM after 48 hrs by propidium iodide staining based flow cytometry (reference value: 22.5 +/- 0.9%); format: functional; settings: in the assay text read “after 24 hrs” for “after 48 hrs”; method in brief: as §1

## Cl.c1ccc2c(c1)CN(c1ccc(C3=NCCN3)nc1)/C2=N/c1ccc(C2=NCCN2)nc1
SW-620 [1]
  Activity: 7.5%
SW-620 [2]
  Activity: 40.4%
SW-620 [3]
  Activity: 36.2%
MCF7
  inhibition: Dose-dependent effect
MCF7; Homo sapiens, MCF7, 72 h
  IC50: 3.76 µM
[4]
  inhibition: inactive
Calf thymus DNA [5]
  ΔTm: 17.3 °C
HeLa
  inhibition: Dose-dependent effect
HeLa; Homo sapiens, HeLa, 72 h
  IC50: 6.25 µM
BJ; Homo sapiens, BJ
  IC50: 4.26 µM
BJ; human, bj
  inhibition (INH): Dose-dependent effect
Calf thymus DNA [6]
  Activity: Active
SW-620 [7]
  Activity: 40%
Nucleic Acid
  Activity: Active
SW-620 [8]
  Activity: 19.6%
SW-620 [9]
  inhibition: Dose-dependent effect
[10]
  IC50: 5.26 µM
SW-620 [11]
  Activity: Active
SW-620 [12]
  Activity: 22.1%
SW-620 [13]
  Activity: 7.8%
HepG2
  inhibition: Dose-dependent effect
HepG2; HepG2, 72 h
  IC50: 20.5 µM
Calf thymus DNA [14]
  ΔTm: 12.2 °C
SW-620 [15]
  Activity: 41.7%

Source: ChEMBL document CHEMBL3352181, “Novel phenyl and pyridyl substituted derivatives of isoindolines: Synthesis, antitumor activity and DNA binding features” (Eur J Med Chem, 2014)
